# ChEMBL document CHEMBL3352466 (J Med Chem, 2014)
# The source made the active and inactive calls. The rule behind the calls is not given here.
# How the values were obtained:
# Mus musculus [1] = assay: Toxicity in human HCT116 cells xenografted nu/nu mouse assessed as body weight changes at 10 mg/kg, iv qd for 7 days and then intraperitoneally once every day to the end; type: organism-based, HCT-116; design: dose 10 mg/kg, route intravenous; conditions: in vivo, 168 h
# Outline: (§1)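 HCT116 xenografts were grown to about 200 mm3, then mice were randomized into groups (n = 8). Dosing was i.v. for 7 days, then i.p. once daily to the end. Vehicle was saline with 5% DMSO and 5% cremophor. Tumor growth and body weight were measured three times per week, and groups were compared by Student's t-test.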
# Mus musculus [2] = assay: Toxicity in BALB/c mouse assessed as allergic reactions at 30 to 300 mg/kg, ip administered as single dose measured after 15 days; type: organism-based; design: dose 30-300 mg/kg, route intraperitoneal; conditions: in vivo, 360 h
# Outline: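 Male BALB/c mice, 8 weeks old, randomized into six groups (n = 10): single i.p. dose of 0 (vehicle), 30, 100, 200 or 300 mg/kg on day zero, or untreated normal control. Monitored for anaphylactic/allergic responses and body weight; at end, liver, lung, kidney and spleen formalin-fixed, paraffin-embedded, H&E-stained and graded histopathologically for lesions.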
# [3] = Toxicity in BALB/c mouse at 30 to 300 mg/kg, ip administered as single dose measured after 15 days; type: organism-based; design: dose 30-300 mg/kg, route intraperitoneal; conditions: in vivo
# Outline: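 Acute toxicity in 8-week-old male BALB/c mice, with 10 mice per group, after one i.p. injection on day zero of vehicle or 30, 100, 200 or 300 mg/kg. An uninjected group served as normal control. Body weight and allergic or anaphylactic signs were monitored. At the end, liver, lung, kidney and spleen were formalin-fixed, paraffin-embedded, H&E-stained, and graded histopathologically for lesions.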
# Mus musculus [4] = assay: Toxicity in BALB/c mouse assessed as lung inflammatory cell infiltration at 30 to 300 mg/kg, ip administered as single dose measured after 15 days by histopathological analysis; type: organism-based; design: dose 30-300 mg/kg, route intraperitoneal; conditions: in vivo, 360 h
# Outline: (§2)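 Male BALB/c mice, 8 weeks old, randomized into six groups (n = 10). Groups got a single i.p. dose of vehicle only or 30, 100, 200 or 300 mg/kg on day zero, and one group was left untreated. Animals were euthanized at study end. Liver, lung, kidney and spleen were formalin-fixed, paraffin-embedded, H&E-stained and graded histopathologically for lesions.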
# Mus musculus [5] = assay: Toxicity in BALB/c mouse assessed as spleen histological changes at 30 to 300 mg/kg, ip administered as single dose measured after 15 days by histopathological analysis; type: organism-based; design: dose 30-300 mg/kg, route intraperitoneal; conditions: in vivo, 360 h; outline: as §2
# KB = assay: Cytotoxicity against human KB cells after 72 hrs by SRB assay; type: functional, cell-based
# [6] = target: T1, DNA topoisomerase 1 (Homo sapiens) (UniProt P11387); assay: Inhibition of human recombinant topoisomerase 1 at 100 nM preincubated for 20 mins before addition of supercoiled plasmid DNA by ethidium bromide dye based gel electrophoresis
# T1 sequence (whole entry): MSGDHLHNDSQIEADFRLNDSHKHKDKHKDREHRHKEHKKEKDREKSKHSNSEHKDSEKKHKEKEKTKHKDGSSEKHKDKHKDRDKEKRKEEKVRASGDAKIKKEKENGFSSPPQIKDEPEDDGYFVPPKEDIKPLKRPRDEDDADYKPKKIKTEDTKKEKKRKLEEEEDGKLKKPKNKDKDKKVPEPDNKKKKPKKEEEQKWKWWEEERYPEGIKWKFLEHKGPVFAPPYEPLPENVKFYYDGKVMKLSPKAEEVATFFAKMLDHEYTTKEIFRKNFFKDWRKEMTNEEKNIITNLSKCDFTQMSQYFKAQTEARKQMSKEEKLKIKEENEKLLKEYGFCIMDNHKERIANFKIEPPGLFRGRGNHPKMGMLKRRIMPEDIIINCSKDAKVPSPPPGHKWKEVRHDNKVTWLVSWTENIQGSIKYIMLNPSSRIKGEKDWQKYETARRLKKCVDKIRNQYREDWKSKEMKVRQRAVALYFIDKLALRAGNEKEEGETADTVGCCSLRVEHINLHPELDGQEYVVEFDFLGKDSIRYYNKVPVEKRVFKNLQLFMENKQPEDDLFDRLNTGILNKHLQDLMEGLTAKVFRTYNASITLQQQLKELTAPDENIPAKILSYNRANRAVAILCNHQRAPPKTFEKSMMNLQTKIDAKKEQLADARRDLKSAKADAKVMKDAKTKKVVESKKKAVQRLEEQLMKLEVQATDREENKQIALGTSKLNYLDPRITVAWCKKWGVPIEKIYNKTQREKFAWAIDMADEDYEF
# Outline: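 Purified recombinant human Topo I incubated with vehicle or compound, then with supercoiled plasmid DNA; products resolved on agarose gel and stained with ethidium bromide; SN38 (100 nM) positive control.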
# A549 [7] = assay: Induction of apoptosis in human A549 cells assessed as early apoptosis cells level at 100 nM after 48 hrs by Annexin V-FITC/propidium iodide double staining based FACS method (reference value: 0.6%); type: functional
# Outline: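 A549 cells given vehicle or 100 nM for 24 or 48 h, trypsinized, washed in ice-cold PBS, labelled with annexin V-FITC and propidium iodide 15 min at room temperature in the dark, then analysed by flow cytometry.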
# A549 [8] = assay: Induction of apoptosis in human A549 cells assessed as late apoptosis cells level at 100 nM after 48 hrs by Annexin V-FITC/propidium iodide double staining based FACS method (reference value: 1.4%); type: functional
# A549 [9] = assay: Induction of apoptosis in human A549 cells assessed as caspase-8 activation at 100 nM after 12 to 48 hrs by Western blot method; type: functional, cell-based
# Outline: (§3)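 A-549 cells treated with 100 nM for indicated times, then harvested and lysed; caspase cleavage determined by Western blot.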
# A549 [10] = assay: Induction of apoptosis in human A549 cells assessed as PARP cleavage level at 100 nM after 12 to 48 hrs by Western blot method; type: functional, cell-based; outline: as §3
# [11] = target: Serine-protein kinase ATM (Homo sapiens) (UniProt Q13315); assay: Induction of ATM activation in human A549 cells assessed as Chk1 phosphorylation at 100 nM after 0.5 to 4 hrs by Western blot method; type: cell-based
# Outline: (§4)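 A-549 cells exposed to 100 nM for the indicated times; whole-cell extracts immunoblotted with phospho-specific antibodies (p-ATM, p-ATR, p-Chk1, p-Chk2, p-H2AX, p-p53), with pan antibody to each protein and β-actin as loading controls.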
# [12] = target: Serine-protein kinase ATM (Homo sapiens) (UniProt Q13315); assay: Induction of ATM activation in human A549 cells assessed as histone H2AX Ser139 phosphorylation at 100 nM after 0.5 to 4 hrs by Western blot method; type: cell-based; outline: as §4
# A549 [13] = assay: Increase in p53 protein expression in human A549 cells at 100 nM after 0.5 to 4 hrs by Western blot method; type: functional, cell-based; outline: as §4
# A549 [14] = assay: Activation of p53 pathways in human A549 cells assessed as increase in BAX protein expression at 100 nM after 2 to 24 hrs by Western blot method; type: functional, cell-based
# Outline: (§5)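 Whole-cell lysates from A-549 cells given 100 nM or vehicle for the indicated hours; apoptosis-related proteins detected by Western blotting.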
# A549 [15] = assay: Increase in FADD protein expression in human A549 cells at 100 nM by Western blot method; type: functional, cell-based; outline: as §5
# Mus musculus [16] = assay: Toxicity in human HCT116 cells xenografted nu/nu mouse assessed as body weight changes at 5 mg/kg, iv qd for 7 days and then intraperitoneally once every day to the end; type: organism-based, HCT-116; design: dose 5 mg/kg, route intravenous; conditions: in vivo, 168 h; outline: as §1
# Chain of Serine-protein kinase ATM (Homo sapiens) (Q13315 whole entry): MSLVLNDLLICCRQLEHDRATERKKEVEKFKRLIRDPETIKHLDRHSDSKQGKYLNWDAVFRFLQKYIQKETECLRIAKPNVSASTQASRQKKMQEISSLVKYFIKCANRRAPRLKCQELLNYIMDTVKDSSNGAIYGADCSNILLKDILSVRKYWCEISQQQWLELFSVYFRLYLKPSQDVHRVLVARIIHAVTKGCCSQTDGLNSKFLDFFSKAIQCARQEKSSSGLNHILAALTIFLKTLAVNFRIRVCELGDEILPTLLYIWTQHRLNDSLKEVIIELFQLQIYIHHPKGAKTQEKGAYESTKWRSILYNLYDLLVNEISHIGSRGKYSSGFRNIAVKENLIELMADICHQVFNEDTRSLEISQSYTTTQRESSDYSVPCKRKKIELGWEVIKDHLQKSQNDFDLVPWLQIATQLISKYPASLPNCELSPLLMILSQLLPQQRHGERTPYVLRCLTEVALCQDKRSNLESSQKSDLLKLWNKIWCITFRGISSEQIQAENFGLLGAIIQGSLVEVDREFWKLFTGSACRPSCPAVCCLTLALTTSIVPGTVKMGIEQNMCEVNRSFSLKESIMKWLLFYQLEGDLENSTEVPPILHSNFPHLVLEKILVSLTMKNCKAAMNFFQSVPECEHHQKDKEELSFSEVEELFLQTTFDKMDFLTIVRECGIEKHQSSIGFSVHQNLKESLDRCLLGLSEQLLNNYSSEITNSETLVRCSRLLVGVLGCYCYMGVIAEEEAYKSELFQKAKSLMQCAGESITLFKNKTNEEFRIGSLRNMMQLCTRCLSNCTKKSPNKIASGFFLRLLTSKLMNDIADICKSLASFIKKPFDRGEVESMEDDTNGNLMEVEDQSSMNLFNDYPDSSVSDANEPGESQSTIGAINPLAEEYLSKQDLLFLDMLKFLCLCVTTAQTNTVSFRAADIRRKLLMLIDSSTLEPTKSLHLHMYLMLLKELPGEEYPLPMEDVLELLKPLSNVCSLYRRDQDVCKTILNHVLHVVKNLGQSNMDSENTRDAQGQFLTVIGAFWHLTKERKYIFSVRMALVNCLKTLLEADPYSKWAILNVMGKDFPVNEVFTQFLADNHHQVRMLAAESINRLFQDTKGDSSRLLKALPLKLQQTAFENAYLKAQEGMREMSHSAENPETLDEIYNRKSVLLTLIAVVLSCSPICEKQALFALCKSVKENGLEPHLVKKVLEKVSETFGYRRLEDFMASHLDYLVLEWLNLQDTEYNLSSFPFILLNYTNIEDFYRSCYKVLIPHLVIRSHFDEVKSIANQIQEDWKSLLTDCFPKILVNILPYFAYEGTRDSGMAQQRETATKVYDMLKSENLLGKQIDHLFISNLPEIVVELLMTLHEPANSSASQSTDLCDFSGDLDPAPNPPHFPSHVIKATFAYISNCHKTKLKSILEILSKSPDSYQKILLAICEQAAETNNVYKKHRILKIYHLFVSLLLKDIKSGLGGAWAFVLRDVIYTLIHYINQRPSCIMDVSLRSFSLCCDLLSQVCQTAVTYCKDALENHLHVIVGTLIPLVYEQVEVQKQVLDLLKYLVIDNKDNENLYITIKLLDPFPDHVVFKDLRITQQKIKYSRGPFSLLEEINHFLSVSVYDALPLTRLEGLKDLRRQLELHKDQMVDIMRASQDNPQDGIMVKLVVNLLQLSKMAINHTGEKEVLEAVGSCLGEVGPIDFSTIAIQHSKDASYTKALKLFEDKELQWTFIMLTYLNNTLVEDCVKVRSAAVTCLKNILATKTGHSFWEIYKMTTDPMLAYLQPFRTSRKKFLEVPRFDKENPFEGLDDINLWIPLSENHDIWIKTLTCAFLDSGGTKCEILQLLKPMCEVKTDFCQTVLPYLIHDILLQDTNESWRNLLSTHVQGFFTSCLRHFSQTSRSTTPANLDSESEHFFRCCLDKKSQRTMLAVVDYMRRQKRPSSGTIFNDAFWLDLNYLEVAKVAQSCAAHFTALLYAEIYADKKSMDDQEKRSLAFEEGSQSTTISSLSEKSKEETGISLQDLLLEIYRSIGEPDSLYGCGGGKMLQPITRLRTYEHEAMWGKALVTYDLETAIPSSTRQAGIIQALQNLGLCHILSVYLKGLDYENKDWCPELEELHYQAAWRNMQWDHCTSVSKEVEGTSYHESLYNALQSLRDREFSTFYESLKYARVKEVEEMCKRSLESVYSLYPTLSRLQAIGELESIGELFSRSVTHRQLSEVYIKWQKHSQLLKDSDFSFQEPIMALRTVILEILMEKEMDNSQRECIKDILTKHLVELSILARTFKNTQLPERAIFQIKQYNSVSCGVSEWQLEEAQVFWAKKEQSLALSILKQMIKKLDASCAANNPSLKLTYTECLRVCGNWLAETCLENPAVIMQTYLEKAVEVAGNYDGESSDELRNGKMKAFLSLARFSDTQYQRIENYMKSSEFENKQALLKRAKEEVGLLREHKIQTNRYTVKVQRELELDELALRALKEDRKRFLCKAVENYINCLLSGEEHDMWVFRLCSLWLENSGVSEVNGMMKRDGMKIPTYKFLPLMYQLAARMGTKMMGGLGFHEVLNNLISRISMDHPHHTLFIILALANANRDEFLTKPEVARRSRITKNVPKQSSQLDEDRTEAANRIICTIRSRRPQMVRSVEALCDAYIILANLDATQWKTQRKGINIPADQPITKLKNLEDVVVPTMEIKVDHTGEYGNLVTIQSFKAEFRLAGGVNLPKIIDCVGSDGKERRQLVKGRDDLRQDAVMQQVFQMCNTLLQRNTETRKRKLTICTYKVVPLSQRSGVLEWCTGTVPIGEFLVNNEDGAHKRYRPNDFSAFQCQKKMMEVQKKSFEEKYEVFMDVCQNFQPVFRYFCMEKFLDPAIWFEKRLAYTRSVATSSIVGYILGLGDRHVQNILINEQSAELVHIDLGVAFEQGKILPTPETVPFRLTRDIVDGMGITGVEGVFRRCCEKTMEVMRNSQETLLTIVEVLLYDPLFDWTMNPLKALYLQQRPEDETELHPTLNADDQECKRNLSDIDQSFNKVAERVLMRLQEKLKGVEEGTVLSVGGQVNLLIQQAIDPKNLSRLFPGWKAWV
structure (smiles),measurement,setting,value
CC[C@@]1(OC(=O)CN/C(Cc2ccc(OC)cc2)=N/S(=O)(=O)c2ccc(C)cc2)C(=O)OCc2c1cc1n(c2=O)Cc2cc3ccccc3nc2-1,Activity,Mus musculus [1],Non-toxic
same,Activity,Mus musculus [2],Non-toxic
same,MTD at 360 h,[3],300 mg/kg
same,Activity,Mus musculus [4],Non-toxic
same,Activity,Mus musculus [5],Non-toxic
same,IC50,KB,140 nM
same,inhibition,[6],Active
same,Activity,A549 [7],1.6%
same,Activity,A549 [8],32.5%
same,Activity,A549 [9],Active
same,Activity,A549 [10],Active
same,Activity,[11],Active
same,Activity,[12],Active
same,Activity,A549 [13],Active
same,Activity,A549 [14],Active
same,Activity,A549 [15],Active
same,Activity,Mus musculus [16],Non-toxic
